# Assay outcomes: PubChem, several laboratories
# NALP3 yeast inh: NALP3 inflammasome inhibitors in reconstituted yeast, primary screen, luminescence, uHTS | Yeast reconstituted NLRP3/ASC/caspase-1, beta-gal luminescence, 24 h | hit rate 0.39% among 330,000 | inhibition, % at 10 µM | AID 2825, 2010;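 active means inhibition of 50% or more; inactive means inhibition below 50%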;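 further: plate controls were induced DMSO wells for no effect and uninduced yeast grown without galactose for full effect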
# PolyA inh: polyadenylation inhibitors in yeast reporter cells, primary screen, luminescence, S. cerevisiae. S. cerevisiae SKY197-pL101 polyadenylation reporter, beta-gal luminescence; efflux-impaired pdr1/pdr3 knockout yeast; score 100 = 6 SD above DMSO. hit rate 0.02% among 300,000. activity score, % at 12 µM. AID 1875, 2009;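 active means lowest replicate activity score at least 50, where 100 means six control SD above control mean; inconclusive means lowest score under 50 but half or more replicates reach 50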;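 further: yeast exposed to compound for 9 h at 30 °C; higher score means more reporter readthrough which indicates perturbed polyadenylation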
# Arrestin-AP2 inh: inhibitors of beta-arrestin/AP2 binding, primary screen, biochemical, GPCR trafficking, flow cytometry; FITC-arrestin peptide / GST-AP2 beads; AP2 beta2 appendage carries R879A mutation; inhibition, % at 10 µM; hit rate 0.31% among 340,000;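 active means inhibition above a set limit, near 3 SD of compounds lacking own fluorescence, cut at about 54% in these data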;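 further: plate controls were DMSO wells for no effect and 5 µM unlabelled arrestin peptide for full effect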
#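 System: GST-tagged AP2 beta2-adaptin appendage (R879A) on 4 µm glutathione beads / Reagent: FITC-arrestin peptide, 50 nM / Detection: HyperCyt-sampled flow cytometry, FL1 channel, ex 488/em 535 nm / Timing: 12 min plus 1 h, RT / Buffer or medium: PBS plus Tween 20 (0.05%) and BSA (0.1%)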
# NALP1 inh: NALP1 inflammasome inhibitors in reconstituted yeast, colorimetric, S. cerevisiae, triplicate retest | hit rate 0.61% among 280,000 | S. cerevisiae NALP1/ASC/caspase-1 growth, X-gal OD620, 72 h | inhibition, % at 10 µM | AID 2071, 2009; in the data active means inhibition mostly above about 24%, no sharp cut-off; inactive means mostly below about 32%
# Pemphigus Ab inh: inhibitors of pemphigus antibody binding to DSG3, primary screen, biochemical, bead-based, flow cytometry, scFv-GFP; Desmoglein-3 (Homo sapiens), P32926; DSG3-coupled beads, scFv-anti-DSG3-GFP binding; hits give low values; binding (percent of control), % at 10 µM; hit rate 0.48% among 310,000; AID 588358, 2011;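 active means binding more than 3 SD below its plate's average and above zero; inconclusive means below that plate limit but binding exactly zero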;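 further: hits lower antibody fragment binding to DSG3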
# Target sequence (P32926 whole entry, looked up, the tested form may be a part): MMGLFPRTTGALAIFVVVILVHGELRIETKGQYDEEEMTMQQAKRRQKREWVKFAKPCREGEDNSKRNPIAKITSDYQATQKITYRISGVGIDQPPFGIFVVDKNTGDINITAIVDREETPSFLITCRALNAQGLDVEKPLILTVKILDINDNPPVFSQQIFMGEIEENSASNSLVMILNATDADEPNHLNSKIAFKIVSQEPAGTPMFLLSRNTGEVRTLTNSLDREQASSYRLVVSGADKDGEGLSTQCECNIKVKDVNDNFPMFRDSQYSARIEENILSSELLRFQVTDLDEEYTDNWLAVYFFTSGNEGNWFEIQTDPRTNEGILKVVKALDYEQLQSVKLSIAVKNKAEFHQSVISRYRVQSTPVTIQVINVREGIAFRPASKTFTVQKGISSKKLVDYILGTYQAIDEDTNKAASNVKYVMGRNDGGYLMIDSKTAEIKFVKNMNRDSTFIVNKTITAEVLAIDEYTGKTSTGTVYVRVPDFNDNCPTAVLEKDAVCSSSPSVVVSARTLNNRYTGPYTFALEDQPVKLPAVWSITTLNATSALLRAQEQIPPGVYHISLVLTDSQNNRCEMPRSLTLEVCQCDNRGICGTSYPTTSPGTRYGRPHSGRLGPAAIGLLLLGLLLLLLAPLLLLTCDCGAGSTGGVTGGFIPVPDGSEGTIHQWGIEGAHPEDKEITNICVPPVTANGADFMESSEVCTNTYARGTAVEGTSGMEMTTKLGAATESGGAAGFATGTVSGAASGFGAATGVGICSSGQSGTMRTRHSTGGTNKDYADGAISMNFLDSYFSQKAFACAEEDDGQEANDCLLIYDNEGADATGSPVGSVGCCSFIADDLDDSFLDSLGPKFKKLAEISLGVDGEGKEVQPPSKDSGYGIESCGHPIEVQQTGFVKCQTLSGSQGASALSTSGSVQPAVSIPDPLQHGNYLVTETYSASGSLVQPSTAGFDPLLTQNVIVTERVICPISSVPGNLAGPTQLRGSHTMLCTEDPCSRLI
# ALR H2O2 inh: inhibitors of human ALR sulfhydryl oxidase, primary screen, biochemical, H2O2 detection, HRP-luminol luminescence, single point. purified ALR, DTT oxidation. inhibition, % (test concentration not listed). hit rate 3.8% among 290,000;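 active means mean replicate inhibition above about 79%, with every replicate also reaching it, limit read from the data; inconclusive means only one of the two criteria met; inactive means mean below limit and not every replicate reaching it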
# Numbers without * were called inactive; i = inactive; u = inconclusive; x = no result shown. Sampled rows, rich in hits. Any-hit rate of the full collection: about 4.6%.
SMILES,NALP3 yeast inh,PolyA inh,Arrestin-AP2 inh,NALP1 inh,Pemphigus Ab inh,ALR H2O2 inh
Cc1ccc(/C=N/Nc2ccc(C(=O)O)cc2)s1,13.0,4.8,48.1,-6.1,x,99.0*
CN(C)c1ccc(N=Nc2ccccc2C(=O)OCC(=O)NCC2CCCCC2)cc1,35.4,-31.5,-7.6,35.1,96.9,0.9
NNc1nc2ccc(F)cc2s1,16.8,-13.9,0.4,41.3,91.9,99.4*
Cc1cccc(N=C2CCCC2C(=O)Nc2cccc(C)c2C)c1C (stereo not given),x,x,5.5,x,108.3,x
CCN1CCN(CCNC(=O)CSCc2nc(-c3ccc(OC)c(OC)c3)oc2C)CC1,17.8,16.0,-2.3,8.1,100.8,99.4*
O=c1c2ccccc2sn1-c1cc(S(=O)(=O)N2CCOCC2)ccc1N1CCOCC1,12.7,6.8,39.5,29.8*,25.6*,32.5
N#Cc1ccc(S(=O)(=O)N2CCC(C(=O)N3CCN(Cc4ccc5c(c4)OCO5)CC3)CC2)cc1,4.5,x,-9.5,x,x,-4.0
CCOc1ccc(Cc2noc3c2C(=O)CCC3)cc1OCC,16.3,12.0,-44.4,12.3,112.1,1.2
S=c1[nH]nc(COc2ccc3ccccc3c2)o1,19.0,-4.0,-1.4,-10.5,95.6,30.0
NC(=O)N/N=C/c1sc(N2CCCCC2)nc1-c1cccs1,22.9,2.1,-2.6,x,95.7,96.7*
CN(C)c1ccc(/C=C(/NC(=O)c2ccccc2)C(=O)NCCN2CCOCC2)cc1,-1.7,2.0,17.6,14.4,101.2,99.3*
O=c1cc(CSc2ccc(Cl)cc2)[nH]c2[nH]n(-c3ccccc3)c(=O)c12,8.7,12.0,14.3,i,97.2,84.7*
COc1ccc(-c2nc(N)ncc2-c2ccccc2)c(O)c1,33.1,-20.6,31.2,-4.7,92.8,1.8
O=C(O)CSc1nc(-c2ccccc2)c(-c2ccccc2)[nH]1,-16.6,0.4,9.7,7.2,102.0,x
CC(=O)N1CC(=O)N=C1SCC(=O)Nc1nc(-c2ccccc2)c(-c2ccccc2)s1,27.3,-0.8,8.1,16.7,109.8,98.7*
Cc1ccc2c(c1)-n1c(nc3cc(Cl)ccc3c1=O)C(CC(C)C)NC2=O (stereo not given),20.5,x,x,x,x,4.5
CC(=O)Oc1ccc2occ(C(=O)c3ccccc3)c2c1,43.6,-7.4,2.7,x,98.5,3.1
Cc1ccc(/C=N/Nc2cccc(C(=O)O)c2)s1,5.0,3.5,-11.7,28.9,108.4,98.3*
O=C(CSc1nc2ccccc2[nH]1)NCc1ccc2c(c1)OCO2,7.8,-5.0,-5.6,28.5,97.8,x
COc1ccc(S(=O)(=O)N2CCOCC2)cc1NC(=O)C1CCN(S(=O)(=O)c2ccc(Cl)cc2)CC1,x,x,38.7,x,100.6,x
N#Cc1cc2c(nc1Cl)CCCC2,-7.1,-0.3,-6.4,24.6,97.0,1.9
CCOc1ccc(NC(=O)Nc2ccc3c(c2)nnn3C)cc1,1.7,4.1,5.9,x,106.4,98.6*
COc1ccc(OC)c(-c2cc(C(=O)Nc3c(C)n(C)n(-c4ccccc4)c3=O)no2)c1,-8.4,-2.6,0.0,2.5,94.1,4.2
COc1ccc(-c2cc(-c3n[nH]c(=S)n3-c3cc(OC)ccc3OC)[nH]n2)cc1,11.1,17.4,-12.5,13.3,91.0,82.9*
O=C(O)c1cccc(Cn2c(Cl)c(/C=N/NC(=O)c3ccccc3Cl)sc2=O)c1,6.0,9.4,4.8,21.0,97.3,28.4
SMILES,NALP3 yeast inh,PolyA inh,Arrestin-AP2 inh,NALP1 inh,Pemphigus Ab inh,ALR H2O2 inh
O=C(COC(=O)C1CCCCC1)Nc1ccc(N2CCCCC2)cc1,-2.6,-3.1,4.9,1.9,111.4,88.2*
Cc1ccc(CN2CCSc3ccc(C(=O)NCC4CCCO4)cc32)cc1 (stereo not given),-1.8,-21.2,-6.8,3.3,85.4,86.7*
COc1ccc(CC(=O)NCc2ccc3c(c2)OCO3)cc1,-3.2,-3.4,-1.0,2.2,103.6,2.7
Cn1c(SCC(=O)c2ccc(O)c(O)c2)nnc1-c1ccccc1,10.6,-3.9,-3.7,0.0,110.6,93.1*
COc1ccccc1-c1cc(C(=O)Nc2c(C)n(C)n(-c3ccccc3)c2=O)no1,2.5,1.5,22.0,-1.6,98.2,96.9*
Cc1ccc(C2=NC3(CCCC3)N=C2SCC(=O)Nc2ccc3c(c2)OCCO3)cc1,29.0,6.0,4.6,25.0,106.8,98.9*
CCOCCCNC(=O)c1ccc(OC)cc1,-4.6,11.6,-4.2,27.6*,105.6,x
COCCCNC(=O)c1ccc2c(c1)OCO2,10.8,14.0,0.3,12.1,x,-1.9
CN1CCN(c2ccccc2NC(=O)c2ccc(N3CCCC3)c([N+](=O)[O-])c2)CC1,29.0,9.2,2.8,22.7,99.1,10.9
COc1ccccc1OCC(=O)Sc1ccc(C)cc1,7.1,-18.9,-1.8,9.4,107.2,98.0*
CC1CCCCC1n1c(-c2cccnc2)n[nH]c1=S (stereo not given),23.6,2.0,-8.4,-7.3,100.9,87.2*
COc1cc(CNc2ccc3[nH]c(=O)[nH]c3c2)cc(Cl)c1OCC(=O)NC(C)(C)C,12.8,-0.8,51.0,0.3,94.5,97.6*
Oc1ccc(CN2CCN(c3ccccc3)CC2)c2cccnc12,-26.9,-24.8,7.9,2.6,98.0,3.2
CCOC(=O)CSc1nnc(NC(=O)CN2CCCCC2)s1,10.4,-6.2,-9.8,6.3,106.0,-2.4
Nc1ccccc1SC(CC(=O)c1ccccc1)c1ccc([N+](=O)[O-])cc1 (stereo not given),x,x,x,x,104.7,x
CC1CCCN(CCC(=O)c2ccc(Br)cc2)C1 (stereo not given),27.3,x,15.8,47.4,101.7,98.8*
CN(C)C(CNC(=O)C1CC(=O)N(c2cccc(C(F)(F)F)c2)C1)c1ccccc1 (stereo not given),x,x,x,x,97.8,x
COc1ccccc1N1CCN(CCS(=O)(=O)c2cc(Cl)ccc2Cl)CC1,x,x,x,x,99.7,x
CCC1(C)N=C(c2ccc3c(c2)OCO3)CC(c2ccccc2O)N1 (stereo not given),43.1,1.9,-3.8,3.9,96.8,0.7
Cc1cc(NS(=O)(=O)c2ccc(NC(=O)CSc3nc4ncccc4[nH]3)cc2)nc(C)n1,1.1,7.3,21.3,-1.9,100.5,98.9*
COc1cc(/C=N/n2c(COc3ccccc3)n[nH]c2=S)cc(Br)c1O,20.4,5.4,1.7,-10.4,100.0,97.0*
COc1ccc(NC(=S)c2ccc(N(C)C)cc2)cc1,12.5,-4.9,x,30.1,89.1,6.1
Cc1ccc(C2=CSC3=NNC4(CCCCC4)NN23)cc1,21.9,-6.1,-8.8,-9.2,105.4,99.6*
Cn1nc(C(=O)NNC(=O)Cc2ccc(S(=O)(=O)N3CCOCC3)s2)c2ccccc2c1=O,x,x,-43.6,x,100.5,x
